Results as given in ChEMBL document CHEMBL5104177, “Discovery and Crystallographic Studies of Trisubstituted Piperazine Derivatives as Non-Covalent SARS-CoV-2 Main Protease Inhibitors with High Target Specificity and Low Toxicity” (J Med Chem, 2022).
pIC50: −log10 of the molar value. Values after ≈ are worked out from the molar mass of the structure shown.

Tests used:
[1] = system: SARS-CoV-2; assay: Antiviral activity against SARS-CoV-2 infected in Vero E6 cells assessed as inhibition of viral replication incubated for 25 to 26 hrs by EliSpot reader based analysis; format: functional, organism-based; conditions: Severe acute respiratory syndrome coronavirus 2, Vero C1008
In short: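 Antiviral assay in SARS-CoV-2-infected Vero E6 cells, with remdesivir and GC-376 as positive controls, n = 3 biological replicates, SD reported. The potency index is EC50(remdesivir)/EC50(test compound), both measured in this assay.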

[2] = molecular target: T1, Cathepsin F (Homo sapiens, UniProt Q9UBX1); assay: Inhibition of human Cathepsin F using Z-Phe-Arg-AMC as fluorogenic substrate incubated for 60 mins by FRET assay
T1 sequence (Q9UBX1 whole entry): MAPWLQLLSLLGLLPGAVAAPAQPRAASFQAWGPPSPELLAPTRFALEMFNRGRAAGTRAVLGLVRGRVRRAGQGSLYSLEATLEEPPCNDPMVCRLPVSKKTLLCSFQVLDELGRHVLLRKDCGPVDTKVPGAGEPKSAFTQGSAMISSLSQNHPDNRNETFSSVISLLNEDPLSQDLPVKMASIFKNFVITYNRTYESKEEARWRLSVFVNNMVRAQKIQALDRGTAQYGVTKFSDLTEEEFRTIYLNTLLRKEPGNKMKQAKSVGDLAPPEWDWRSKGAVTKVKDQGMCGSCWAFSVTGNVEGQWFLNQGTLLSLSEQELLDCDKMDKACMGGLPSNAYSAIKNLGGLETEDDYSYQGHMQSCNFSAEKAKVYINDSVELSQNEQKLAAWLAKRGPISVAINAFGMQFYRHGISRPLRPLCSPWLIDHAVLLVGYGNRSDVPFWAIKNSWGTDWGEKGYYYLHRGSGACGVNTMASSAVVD

[3] = Cytotoxicity against African green monkey Vero E6 cells assessed as reduction in cell viability incubated for 26 hrs by celltiter 96 aqueous non-radioactive cell proliferation assay; format: toxicity, cell-based, Vero C1008; conditions: chlorocebus sabaeus
In short: (§1)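 Cytotoxicity measured in Vero E6 cells run in parallel with the antiviral assay, n = 3 biological replicates, SD reported.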

[4] = C0 in Sprague-Dawley rat at 2 mg/kg, iv measured upto 24 hrs by LC-MS/MS analysis; format: ADME, organism-based; conditions: in vivo
In short: (§2)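 Single-dose pharmacokinetics in Sprague–Dawley rats: 2 mg/kg given i.v. or 10 mg/kg given orally, in separate arms. Plasma parameters were derived for each route. Oral bioavailability (F) was obtained from the two arms. Values are mean ± SD, n = 3.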

[5] = Half life in Sprague-Dawley rat at 2 mg/kg, iv measured upto 24 hrs by LC-MS/MS analysis; format: ADME, organism-based; conditions: in vivo; in short: as §2
[6] = MRT (0 to infinity) in Sprague-Dawley rat at 2 mg/kg, iv measured upto 24 hrs by LC-MS/MS analysis; format: ADME, organism-based; conditions: in vivo; in short: as §2
[7] = Cmax in Sprague-Dawley rat at 2 mg/kg, iv measured upto 24 hrs by LC-MS/MS analysis; format: ADME, organism-based; set-up: dose 2 mg/kg, time < 24 hrs, route iv; conditions: in vivo; in short: as §2
[8] = AUC (0 to infinity) in Sprague-Dawley rat at 10 mg/kg, po measured upto 24 hrs by LC-MS/MS analysis; format: ADME, organism-based; set-up: dose 10 mg/kg, time < 24 hrs, route po; conditions: in vivo; in short: as §2
[9] = Cmax in Sprague-Dawley rat at 10 mg/kg, po measured upto 24 hrs by LC-MS/MS analysis; format: ADME, organism-based; set-up: time < 24 hrs, dose 10 mg/kg, route po; conditions: in vivo; in short: as §2
[10] = AUC (0 to infinity) in Sprague-Dawley rat at 2 mg/kg, iv measured upto 24 hrs by LC-MS/MS analysis; format: ADME, organism-based; set-up: dose 2 mg/kg, time < 24 hrs, route iv; conditions: in vivo
[11] = Half life in Sprague-Dawley rat at 10 mg/kg, po measured upto 24 hrs by LC-MS/MS analysis; format: ADME, organism-based; conditions: in vivo; in short: as §2
[12] = molecular target: Cathepsin B (Homo sapiens, UniProt P07858); assay: Inhibition of human Cathepsin B using Z-Leu-Arg-AMC as fluorogenic substrate incubated for 60 mins by FRET assay
[13] = Oral bioavailability in Sprague-Dawley rat at 10 mg/kg measured upto 24 hrs by LC-MS/MS analysis; format: ADME, organism-based; conditions: in vivo; in short: as §2
[14] = molecular target: Replicase polyprotein 1ab (Severe acute respiratory syndrome coronavirus 2, UniProt P0DTD1); assay: Inhibition of SARS-CoV-2 main protease using MCA-AVLQSGFR-Lys(Dnp)-Lys-NH2 as fluorescent substrate preincubated for 10 mins followed by substrate addition and measured every 10 sec for 10 mins by FRET assay
[15] = molecular target: T2, Cathepsin K (Homo sapiens, UniProt P43235); assay: Inhibition of human Cathepsin K using Ac-LR-AMC as fluorogenic substrate incubated for 60 mins by FRET assay
T2 sequence (P43235 whole entry): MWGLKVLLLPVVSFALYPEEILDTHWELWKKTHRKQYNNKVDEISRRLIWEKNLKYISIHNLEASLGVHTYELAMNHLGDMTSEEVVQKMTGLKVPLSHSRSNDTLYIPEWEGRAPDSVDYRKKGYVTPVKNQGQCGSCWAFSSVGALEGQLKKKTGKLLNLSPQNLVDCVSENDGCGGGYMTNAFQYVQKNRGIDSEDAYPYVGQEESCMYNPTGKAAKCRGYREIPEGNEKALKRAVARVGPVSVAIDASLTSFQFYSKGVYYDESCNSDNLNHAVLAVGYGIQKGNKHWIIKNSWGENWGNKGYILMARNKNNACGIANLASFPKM

[16] = Clearance in Sprague-Dawley rat at 2 mg/kg, iv measured upto 24 hrs by LC-MS/MS analysis; format: ADME, organism-based; conditions: in vivo; in short: as §2
[17] = Inhibition of SARS-CoV-1 main protease; set-up: species or system Severe acute respiratory syndrome-related coronavirus
In short: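 SARS-CoV-1 Mpro inhibition tested in addition to SARS-CoV-2 Mpro. Values are mean ± SD of three independent experiments.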

[18] = molecular target: Procathepsin L (Homo sapiens, UniProt P07711); assay: Inhibition of human Cathepsin L using Z-Leu-Arg-AMC as fluorogenic substrate incubated for 60 mins by FRET assay
Procathepsin L, sequence (P07711 whole entry): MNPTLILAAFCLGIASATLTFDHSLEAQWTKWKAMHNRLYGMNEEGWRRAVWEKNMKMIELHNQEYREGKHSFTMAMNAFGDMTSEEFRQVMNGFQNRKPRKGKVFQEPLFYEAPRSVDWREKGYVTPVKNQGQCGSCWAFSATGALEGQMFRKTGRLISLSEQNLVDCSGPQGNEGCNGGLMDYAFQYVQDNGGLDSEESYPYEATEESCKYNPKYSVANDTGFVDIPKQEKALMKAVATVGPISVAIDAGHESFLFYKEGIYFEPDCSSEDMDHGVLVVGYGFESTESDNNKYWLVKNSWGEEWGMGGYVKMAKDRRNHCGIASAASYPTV

[19] = MRT (0 to infinity) in Sprague-Dawley rat at 10 mg/kg, po measured upto 24 hrs by LC-MS/MS analysis; format: ADME, organism-based; conditions: in vivo; in short: as §2
[20] = Tmax in Sprague-Dawley rat at 10 mg/kg, po measured upto 24 hrs by LC-MS/MS analysis; format: ADME, organism-based; conditions: in vivo; in short: as §2
[21] = Tmax in Sprague-Dawley rat at 2 mg/kg, iv measured upto 24 hrs by LC-MS/MS analysis; format: ADME, organism-based; conditions: in vivo; in short: as §2
[22] = Kinetic solubility of the compound at pH 7.3; format: physicochemical; conditions: buffer, read-out: Kinetic_solubility
In short: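 Kinetic solubility measured in phosphate buffer at pH 7.3.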

[23] = Microsomal stability in human liver microsomes assessed as intrinsic clearance at 1 uM preincubated for 10 mins followed by NADPH addition and measured upto 60 mins by LC-MS/MS analysis; format: ADME, Microsome; conditions: time < 70 min, read-out: CLH
[24] = AUC (0 to t) in Sprague-Dawley rat at 10 mg/kg, po measured upto 24 hrs by LC-MS/MS analysis; format: ADME, organism-based; set-up: dose 10 mg/kg, time < 24 hrs, route po; conditions: in vivo; in short: as §2
[25] = molecular target: T3, Caspase-3 (Homo sapiens, UniProt P42574); assay: Inhibition of human caspase-3 using Ac-Asp-Glu-Val-Asp-pNA as substrate incubated for 60 mins by FRET assay
T3 sequence (P42574 whole entry): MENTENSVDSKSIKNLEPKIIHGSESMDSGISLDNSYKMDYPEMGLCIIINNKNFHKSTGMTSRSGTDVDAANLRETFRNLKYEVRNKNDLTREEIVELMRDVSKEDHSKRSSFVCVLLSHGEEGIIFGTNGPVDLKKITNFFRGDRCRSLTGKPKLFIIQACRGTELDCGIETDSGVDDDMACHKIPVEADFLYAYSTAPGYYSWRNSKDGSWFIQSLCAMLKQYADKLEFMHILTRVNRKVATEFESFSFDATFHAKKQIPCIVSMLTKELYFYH

[26] = AUC (0 to t) in Sprague-Dawley rat at 2 mg/kg, iv measured upto 24 hrs by LC-MS/MS analysis; format: ADME, organism-based; set-up: dose 2 mg/kg, time < 24 hrs, route iv; conditions: in vivo
[27] = Cytotoxicity against African green monkey Vero E6 cells assessed as reduction in cell viability; format: toxicity, cell-based; conditions: chlorocebus sabaeus; in short: as §1

CC(C)C[C@H](NC(=O)OCc1ccccc1)C(=O)N[C@@H](C[C@@H]1CCNC1=O)C(O)S(=O)(=O)O (some centres undefined)
pIC50 [1]: 6.70 | pIC50 [2]: 7.13

CCC(CC)COC(=O)[C@H](C)N[P@](=O)(OC[C@H]1O[C@@](C#N)(c2ccc3c(N)ncnn23)[C@H](O)[C@@H]1O)Oc1ccccc1
pIC50 [1]: 5.55

O=C(c1cc(=O)[nH]c(=O)[nH]1)N1CCN(c2ccc(Cl)c(Cl)c2)CC1
pIC50 [1]: < 4.30 | CC50 at 26 h [3]: > 100000 nM

O=C(NCc1cccs1)[C@@H]1CN(C(=O)c2cccnc2)CCN1c1ccc(Cl)c(Cl)c1
C0 at 24 h [4]: 1760 ng/mL | half-life [5]: 21.6 min | MRT inf [6]: 24 min | Cmax [7]: 1310 ng/mL | AUC [8]: 230 ng·h/mL | Cmax [9]: 74.6 ng/mL | pIC50 [1]: 5.96 | AUC [10]: 637 ng·h/mL | half-life [11]: 104 min | pIC50 [12]: 4.30 | F [13]: 72% | pIC50 [14]: 9.40 | pIC50 [15]: 4.30 | pIC50 [2]: 4.30 | clearance [16]: 52.3 mL/min/kg | pIC50 [17]: 5.34 | pIC50 [18]: 4.30 | MRT inf [19]: 147 min | Tmax [20]: 30 min | Tmax [21]: 4.8 min | solubility kinetic [22]: 4.1 µg/mL (≈ 8.62 µM) | CLint scaled at 1 µM [23]: 994 mL/min/kg | AUC(0-t) at 24 h [24]: 235 ng·h/mL | CC50 at 26 h [3]: > 100000 nM | pIC50 [25]: 4.30 | AUC(0-t) at 24 h [26]: 627 ng·h/mL

O=C(NCc1ccco1)[C@H]1CN(C(=O)c2cc(=O)[nH]c(=O)[nH]2)CCN1c1ccc(Cl)c(Cl)c1
pIC50 [14]: 8.53

O=c1[nH]cc(-c2cc(-c3cc(Cl)cc(OCc4ccccc4Cl)c3)c(=O)n(-c3cccnc3)c2)c(=O)[nH]1
CC50 [27]: 1700 nM

O=C(NCc1ccco1)C1CN(C(=O)c2cc(=O)[nH]c(=O)[nH]2)CCN1Cc1ccc(Cl)cc1Cl (centres undefined)
pIC50 [14]: 9.23
